Columns and labels:
[1] = Drug metabolism in B6C3F1 mouse liver microsomes after 30 mins by LC-ESI-MS analysis; assay type: ADME
Procedure, shortened: (§1)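 2'-OH-TCC at 0.2, 0.5, 1, 2, 3, 5, 10 and 50 µM incubated with liver microsomes (alamethicin, MgCl2, saccharolactone, UDPGA; 37 °C), sampled at 5, 10, 15 and 30 min. Samples ≥5 µM diluted 1:9 in ACN; LC-ESI-MS. KM and vmax fitted from rate vs concentration; intrinsic clearance derived from these; mean and SD of three.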

[2] = (§2) Drug metabolism in human liver microsomes after 30 mins by LC-ESI-MS analysis; assay type: ADME; details: liver microsomes; procedure, shortened: as §1
Liver microsome [3] = experiment: as §2; assay type: ADME; details: microsomes, 0.5 h; procedure, shortened: as §1
[4] = Intrinsic clearance in cynomolgus monkey liver microsomes after 30 mins by LC-ESI-MS analysis; assay type: ADME, Macaca fascicularis; details: 0.5 h; procedure, shortened: as §1
Liver microsome [5] = experiment: Intrinsic clearance in Sprague-Dawley rat liver microsomes after 30 mins by LC-ESI-MS analysis; assay type: ADME; details: 0.5 h; procedure, shortened: as §1
[6] = biological target: T1, UDP-glucuronosyltransferase 1A9 (Homo sapiens, UniProt O60656); experiment: Drug metabolism assessed as human UGT1A9-mediated N'-glucuronide-triclocarban formation expressed in baculovirus infected insect sf9 cells incubated for 5 mins prior to UDPGA addition measured after 30 mins by LC-ESI-MS analysis; assay type: ADME; details: sf9, 0.5 h
T1 sequence (O60656 whole entry): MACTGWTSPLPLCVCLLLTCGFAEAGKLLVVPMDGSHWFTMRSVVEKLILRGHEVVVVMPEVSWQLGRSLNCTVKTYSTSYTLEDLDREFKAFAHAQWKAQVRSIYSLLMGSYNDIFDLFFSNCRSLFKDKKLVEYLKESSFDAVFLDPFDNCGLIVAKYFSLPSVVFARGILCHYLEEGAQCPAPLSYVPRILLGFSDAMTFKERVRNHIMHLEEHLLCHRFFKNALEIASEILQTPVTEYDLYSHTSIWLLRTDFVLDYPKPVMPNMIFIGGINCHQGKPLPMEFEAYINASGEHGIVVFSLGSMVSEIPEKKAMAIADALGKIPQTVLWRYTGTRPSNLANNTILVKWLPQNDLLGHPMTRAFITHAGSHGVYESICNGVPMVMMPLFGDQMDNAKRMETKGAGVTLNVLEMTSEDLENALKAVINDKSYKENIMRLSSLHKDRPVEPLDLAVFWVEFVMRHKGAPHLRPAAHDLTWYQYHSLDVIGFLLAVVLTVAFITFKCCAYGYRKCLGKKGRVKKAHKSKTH
Procedure, shortened: (§3)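 TCC was incubated at 10 µM (2% DMSO) in 100 mM phosphate pH 7.4 with alamethicin-treated microsomes or Supersomes, 10 mM MgCl2 and 10 mM saccharolactone. After 5 min pre-incubation at 37 °C, UDPGA was added to start the reaction. Protein was raised up to 2 mg/mL. Samples were quenched in ACN with 1 µM DCC internal standard, centrifuged, and N-glucuronides detected by LC-ESI-MS/MS in SRM mode.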

[7] = biological target: T1, UDP-glucuronosyltransferase 1A9; experiment: Drug metabolism assessed as human UGT1A9-mediated N'-glucuronide-triclocarban formation expressed in baculovirus infected insect sf9 cells incubated for 5 mins prior to UDPGA addition measured after 5 to 30 mins by LC-UV analysis; assay type: ADME
Procedure, shortened: (§4)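 Microsomes or UGT Supersomes (5 µg protein) were held 15 min on ice with alamethicin in 100 mM potassium phosphate pH 7.4. TCC was added at 10 µM (2% DMSO) with 10 mM MgCl2 and 10 mM saccharolactone, pre-warmed 5 min at 37 °C, then started with UDPGA. Samples at 5, 10, 15 and 30 min were quenched in ACN. Product was read by LC-UV at 265 nm; rate came from regression over time, three incubations.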

[8] = Drug excretion in Swiss webster mouse urine assessed as 6-O-glucuronide-triclocarban formation at 5 mg/kg, po by LC-MS analysis; assay type: ADME, organism-based; set-up: dose 5 mg/kg, route oral; details: in vivo
Procedure, shortened: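 Mice were housed two per metabolic cage, with blank urine collected over the 24 h before dosing. TCC was given by oral gavage as a 1 mg/mL solution in 20/80 DMSO/PEG400 (v/v) at 5 mg/kg. Urine was collected at 0-24 h and 24-48 h and analysed by online LC-MS. Values are the mean of two independent experiments.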

[9] = Drug excretion in Sprague-Dawley rat urine assessed as 6-O-glucuronide-triclocarban formation at 1 mg/kg, po by LC-MS analysis; assay type: ADME, organism-based; set-up: dose 1 mg/kg, route oral; details: in vivo
Liver microsome [10] = experiment: Drug metabolism in human liver microsomes assessed as N-glucuronide-triclocarban formation incubated for 5 mins prior to UDPGA addition measured after 30 mins by LC-UV-ESI-MS/MS analysis; assay type: ADME; details: 0.5 h
Procedure, shortened: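 Pooled human kidney or liver microsomes (liver: 25 mixed-gender donors), 5 µg protein, in 200 µL 100 mM potassium phosphate pH 7.4. Alamethicin pre-treated on ice 15 min. Final 10 µM TCC (2% DMSO), with 10 mM MgCl2 and 10 mM saccharolactone, preincubated 5 min at 37 °C. Started with UDPGA (20 mM stock). Sampled at 5, 10, 15 and 30 min into ACN containing 1 µM DCC internal standard.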

[11] = biological target: T2, UDP-glucuronosyltransferase 2B17 (Homo sapiens, UniProt O75795); experiment: Drug metabolism assessed as human UGT2B17-mediated N-glucuronide-triclocarban formation expressed in baculovirus infected insect sf9 cells incubated for 5 mins prior to UDPGA addition measured after 5 to 30 mins by LC-UV analysis; assay type: ADME; procedure, shortened: as §4
T2 sequence (O75795 whole entry): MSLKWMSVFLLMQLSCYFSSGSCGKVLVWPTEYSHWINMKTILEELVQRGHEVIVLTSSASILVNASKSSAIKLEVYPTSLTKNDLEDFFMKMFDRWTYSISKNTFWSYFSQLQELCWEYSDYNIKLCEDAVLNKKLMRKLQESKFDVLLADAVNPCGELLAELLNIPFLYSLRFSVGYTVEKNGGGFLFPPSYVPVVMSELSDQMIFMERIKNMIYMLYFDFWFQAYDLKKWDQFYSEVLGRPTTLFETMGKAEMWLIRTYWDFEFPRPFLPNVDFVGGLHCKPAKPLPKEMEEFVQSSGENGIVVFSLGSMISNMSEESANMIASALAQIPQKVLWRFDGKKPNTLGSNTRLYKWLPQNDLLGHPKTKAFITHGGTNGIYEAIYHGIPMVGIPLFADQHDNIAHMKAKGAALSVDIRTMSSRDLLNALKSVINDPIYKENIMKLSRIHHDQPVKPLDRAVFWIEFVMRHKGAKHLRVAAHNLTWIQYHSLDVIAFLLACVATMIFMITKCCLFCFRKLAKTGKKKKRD

[12] = Drug metabolism in B6C3F1 mouse liver microsomes assessed as N'-glucuronide-triclocarban formation incubated for 5 mins prior to UDPGA addition measured after 30 mins by LC-UV-ESI-MS/MS analysis; assay type: ADME; details: 0.5 h; procedure, shortened: as §3

| Structure (SMILES) | Km at 0.5 h ([1]; B6C3F1, mouse, liver microsomes) [µM] | Vmax ([1]; mouse, microsomes, 0.5 h) [nmol/min/mg] | Km at 0.5 h [2] [µM] | Vmax (Liver microsome [3]) [nmol/min/mg] | CLH [4] [µL/min/mg] | CLH (Liver microsome [5]) [µL/min/mg] | Drug metabolism [6] | Drug metabolism [7] | Drug excretion [8] | Drug excretion [9] | Drug metabolism (Liver microsome [10]) | Drug metabolism [11] | Drug metabolism [12] |
| --- | --- | --- | --- | --- | --- | --- | --- | --- | --- | --- | --- | --- | --- |
| O=C(Nc1ccc(Cl)c(Cl)c1)Nc1ccc(Cl)cc1O | 2.46 | 1.45 | 3.08 | 5.37 | 19100 | 2860 | – | – | – | – | – | – | – |
| O=C(Nc1ccc(Cl)cc1)Nc1ccc(Cl)c(Cl)c1 [TRICLOCARBAN] | – | – | – | – | – | – | metabolite_detected | metabolite_not_detected | metabolite_detected | metabolite_detected | metabolite_detected | metabolite_not_detected | metabolite_detected |

From ChEMBL document CHEMBL3525967, “In vitro glucuronidation of the antibacterial triclocarban and its oxidative metabolites” (Drug Metab Dispos, 2012)
